Among the data in ChEMBL document CHEMBL1155859, “Synthesis of hydantoin analogues of (2S,3R,4S)-4-hydroxyisoleucine with insulinotropic properties” (Bioorg Med Chem Lett, 2008) are Activity and Lactone formation values, retold here.

The nature of data set [1]: Increase in insulin secretion in Sprague-Dawley rat pancreatic Langerhans islets at 25 uM. Type of data set: functional. The method in brief: (§1)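 Islets from male Sprague-Dawley rats (360–390 g) are digested with collagenase XI (2.5 mg/ml, HBSS, 35 min, 37 °C), purified on a Histopaque gradient and handpicked. They are pre-incubated 60 min at 37 °C, 5% CO2, in KRB with 8.3 mM glucose. Medium insulin is measured by ELISA in pg/islet/h (n = 6–12) against untreated basal.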

The nature of data set [2]: Increase in insulin secretion in Sprague-Dawley rat pancreas assessed per Langerhans islet. Type of data set: functional. The method in brief: as §1
Data set [3] is described as follows: Increase in insulin secretion in Sprague-Dawley rat pancreas at 75 uM assessed per Langerhans islet. In kind it is functional. The method in brief: as §1
Data set [4] can be described thus: Lactone formation at pH 1 after 1 hr. To be noted: buffer, pH 1, 1 h.
The species entered for another data set is Rattus norvegicus. The data set can be described thus: Increase in insulin secretion in Sprague-Dawley rat pancreatic Langerhans islets below 25 uM. Type of data set: functional. In outline: as §1
Data set [5] can be described thus: Lactone formation at pH 1 after 4 hrs. As to conditions: buffer, pH 1, 4 h.
Data set [6] in a line: Increase in insulin secretion in Sprague-Dawley rat pancreatic Langerhans islets at 200 uM. In kind it is functional. The method in brief: as §1

Activity calls are given as the source filed them. The rule behind the calls is not given here.

As to `C[C@@H]([C@H](C)O)[C@H]1NC(=O)NC1=O`, the values for the Activity in data set [1] and in data set [2] were 120% and 100 pg/h, respectively.

Take `C[C@@H]([C@H](C)O)[C@H](N)C(=O)O`: the figures for the Activity in data set [3] and in data set [2] were 100 pg/h and 45 pg/h, respectively. Besides, the Lactone formation is given as 10% in data set [4] and 32% in data set [5]. Further, the result in the data set filed under Rattus norvegicus was inactive.

As to `CCOc1cc(CC(=O)N[C@@H](CC(C)C)c2ccccc2N2CCCCC2)ccc1C(=O)O` [REPAGLINIDE], the Activity in data set [6] is 100%; in data set [2], 100 pg/h.

Compound `C[C@@H]([C@H](C)O)[C@@H]1NC(=O)NC1=O` showed an Activity in data set [2] of 100 pg/h.
